Tests used:
Blood = assay: Inhibition of LTB4 production in calcium ionophore treated A23187 human whole blood after 15 mins; assay type: functional, tissue-based; settings: 0.25 h
[1] = Inhibition of LTB4 production in calcium ionophore A23187 treated human leukocytes; assay type: functional, cell-based; settings: Leukocyte
How it was run: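 Human leukocytes challenged with calcium ionophore; LTB4 produced by the cells was measured. IC50 is the average of n ≥ 3.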

[2] = target: T1, Arachidonate 5-lipoxygenase-activating protein (Homo sapiens, UniProt P20292); assay: Binding affinity to FLAP in human PMN derived membrane; assay type: cell membranes
T1 sequence (P20292 whole entry): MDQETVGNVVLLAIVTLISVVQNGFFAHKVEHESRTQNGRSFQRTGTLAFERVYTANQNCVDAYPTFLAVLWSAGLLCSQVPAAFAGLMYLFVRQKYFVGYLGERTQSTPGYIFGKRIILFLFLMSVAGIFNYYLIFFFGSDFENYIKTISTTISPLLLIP
How it was run: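 FLAP binding measured in membranes derived from human polymorphonuclear leukocytes (PMN). IC50 values are the average of n ≥ 3.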

[3] = Clearance in rat at 10 mg/kg, po; assay type: ADME, organism-based; design: dose 10 mg/kg, route oral; settings: in vivo
How it was run: (§1)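 Rat, oral dosing at 10 mg/kg given as the sodium carboxylate salt. Read-outs: F, clearance, Cmax, AUC and half-life.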

CYP2C9 = CYP2C9 (Homo sapiens, UniProt P11712); assay: Inhibition of CYP2C9 at 10 uM; assay type: ADME
Chain of CYP2C9 (P11712 whole entry): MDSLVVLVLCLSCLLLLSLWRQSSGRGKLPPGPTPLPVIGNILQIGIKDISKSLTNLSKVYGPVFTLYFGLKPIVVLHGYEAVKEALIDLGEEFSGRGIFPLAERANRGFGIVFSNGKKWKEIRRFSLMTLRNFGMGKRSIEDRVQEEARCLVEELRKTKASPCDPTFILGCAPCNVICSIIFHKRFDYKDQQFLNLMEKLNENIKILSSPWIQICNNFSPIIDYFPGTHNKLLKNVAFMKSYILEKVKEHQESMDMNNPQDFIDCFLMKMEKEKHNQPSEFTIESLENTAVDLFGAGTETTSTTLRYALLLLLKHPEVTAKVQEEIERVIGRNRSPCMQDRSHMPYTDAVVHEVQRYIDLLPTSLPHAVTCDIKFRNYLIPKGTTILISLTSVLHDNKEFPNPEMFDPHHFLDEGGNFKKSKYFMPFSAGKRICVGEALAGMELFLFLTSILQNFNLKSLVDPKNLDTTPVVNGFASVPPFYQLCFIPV

CYP3A4 = CYP3A4 (Homo sapiens, UniProt P08684); assay: Inhibition of CYP3A4 at 10 uM; assay type: ADME
Chain of CYP3A4 (P08684 whole entry): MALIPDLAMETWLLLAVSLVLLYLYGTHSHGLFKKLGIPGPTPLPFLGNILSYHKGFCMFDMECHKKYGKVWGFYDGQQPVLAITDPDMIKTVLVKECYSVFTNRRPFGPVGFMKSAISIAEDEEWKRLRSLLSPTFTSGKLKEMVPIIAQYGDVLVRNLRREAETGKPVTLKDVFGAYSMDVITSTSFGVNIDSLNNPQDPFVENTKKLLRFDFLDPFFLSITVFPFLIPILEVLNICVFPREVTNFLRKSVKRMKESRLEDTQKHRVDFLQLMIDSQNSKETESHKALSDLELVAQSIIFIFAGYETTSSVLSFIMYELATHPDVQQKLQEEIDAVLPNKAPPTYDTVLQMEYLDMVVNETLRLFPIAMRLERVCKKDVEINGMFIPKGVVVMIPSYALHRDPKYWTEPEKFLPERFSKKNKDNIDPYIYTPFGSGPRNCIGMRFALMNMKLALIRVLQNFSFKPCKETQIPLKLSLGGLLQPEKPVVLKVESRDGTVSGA

[4] = Bioavailability in rat at 10 mg/kg; assay type: ADME, organism-based; settings: in vivo; how it was run: as §1
[5] = Cmax in rat at 10 mg/kg, po; assay type: ADME, organism-based; design: dose 10 mg/kg, route oral; settings: in vivo; how it was run: as §1
[6] = AUC in rat at 10 mg/kg, po; assay type: ADME, organism-based; design: dose 10 mg/kg, route oral; settings: plasma; how it was run: as §1
Cytochrome P450 2C9 = Cytochrome P450 2C9 (Homo sapiens, UniProt P11712); assay: Inhibition of CYP2C9; assay type: ADME
Chain of Cytochrome P450 2C9 (P11712 whole entry): as the sequence (P11712 whole entry) above

Row | SMILES | IC50 (Blood) [nM] | IC50 [1] [nM] | IC50 [2] [nM] | further results
1 | CC(C)(C)Sc1c(CC(C)(C)C(=O)O)n(Cc2ccc(Cl)cc2)c2ccc(OCC(O)c3ccc(F)cc3)cc12 (stereo not drawn) | 469 | 7 | 19 | –
2 | CC(=O)N1c2ccccc2C[C@H]1COc1ccc2c(c1)c(C(=O)c1ccccc1)c(CC(C)(C)C(=O)O)n2Cc1ccc(Cl)cc1 | 63100 | 263 | > 10000 | –
3 | CC(C)(C)OC(=O)N1CCC[C@@H]1COc1ccc2c(c1)c(SC(C)(C)C)c(CC(C)(C)C(=O)O)n2Cc1ccc(Cl)cc1 | 67800 | 193 | 1810 | –
4 | COc1ccc(-c2ccc(Cn3c(CC(C)(C)C(=O)O)c(SC(C)(C)C)c4cc(OC[C@@H]5Cc6ccccc6N5C(C)=O)ccc43)cc2)nc1 | 373 | 0.5 | 3.8 | –
5 | CC(=O)N1c2ccccc2C[C@H]1COc1ccc2c(c1)c(SC(C)(C)C)c(CC(C)(C)C(=O)O)n2Cc1ccc(Cl)cc1 | 169 | 0.5 | 1.4 | CL/F [3]: 25 mL/min/kg; inhibition at 10 µM (CYP2C9): 96%; inhibition at 10 µM (CYP3A4): 80%; bioavailability [4]: 11%; Cmax [5]: 270 nM
6 | CC(C)(C)OC(=O)N1c2ccccc2C[C@@H]1COc1ccc2c(c1)c(SC(C)(C)C)c(CC(C)(C)C(=O)O)n2Cc1ccc(Cl)cc1 | 12300 | 102 | > 10000 | –
7 | CC(=O)N1c2ccccc2C[C@H]1COc1ccc2c(c1)c(CCC(C)(C)C)c(CC(C)(C)C(=O)O)n2Cc1ccc(Cl)cc1 | 405 | 4.2 | 4.7 | inhibition at 10 µM (CYP2C9): > 80%; inhibition at 10 µM (CYP3A4): > 80%
8 | CC(C)(C)OC(=O)N1CCC[C@H]1COc1ccc2c(c1)c(SC(C)(C)C)c(CC(C)(C)C(=O)O)n2Cc1ccc(Cl)cc1 | 17200 | 29 | 1110 | –
9 | CC(=O)N1c2ccccc2C[C@H]1COc1ccc2c(c1)c([S+]([O-])C(C)(C)C)c(CC(C)(C)C(=O)O)n2Cc1ccc(Cl)cc1 (stereo partly drawn) | 23200 | 335 | 74 | –
10 | CC(C)(C)OC(=O)N1c2ccccc2C[C@H]1COc1ccc2c(c1)c(SC(C)(C)C)c(CC(C)(C)C(=O)O)n2Cc1ccc(Cl)cc1 | – | 106 | 1100 | –
11 | CC(C)(C)Sc1c(CC(C)(C)C(=O)O)n(Cc2ccc(Cl)cc2)c2ccc(OC[C@@H]3CCC(=O)N3)cc12 | 9020 | 108 | 616 | –
12 | CC(C)(C)Sc1c(CC(C)(C)C(=O)O)n(Cc2ccc(Cl)cc2)c2ccc(OCC(=O)c3ccc(F)cc3)cc12 | 11800 | 769 | 13 | –
13 | CC(C)(C)Sc1c(CC(C)(C)C(=O)O)n(Cc2ccc(Cl)cc2)c2ccc(OC[C@@H]3CCCN3C(=O)C3CC3)cc12 | 885 | 8 | 50 | –
14 | CC(=O)N1CCC[C@H]1COc1ccc2c(c1)c(SC(C)(C)C)c(CC(C)(C)C(=O)O)n2Cc1ccc(Cl)cc1 | 403 | 16 | 6 | CL/F [3]: 20 mL/min/kg; inhibition at 10 µM (CYP2C9): 93%; inhibition at 10 µM (CYP3A4): 64%; bioavailability [4]: 10%; AUC [6]: 1200 ng·h/mL
15 | CC(C)(C)Sc1c(CC(C)(C)C(=O)O)n(Cc2ccc(Cl)cc2)c2ccc(OC[C@@H]3Cc4ccccc4N3)cc12 | 1430 | 4.1 | 85 | –
16 | CC(=O)N1c2ccccc2C[C@H]1COc1ccc2c(c1)c(SC(C)(C)C)c(CC(C)(C)C(=O)O)n2Cc1ccc(-c2ccc(F)cn2)cc1 | 235 | 0.5 | 1.7 | –
17 | CC(C)(C)Sc1c(CC(C)(C)C(=O)O)n(Cc2ccc(Cl)cc2)c2ccc(OCc3ccc4ccccc4n3)cc12 [QUIFLAPON] | – | – | – | IC50 (Cytochrome P450 2C9): 500 nM

Row | SMILES | IC50 (Blood) [nM] | IC50 [1] [nM] | IC50 [2] [nM] | further results
18 | CCC(=O)N1CCC[C@H]1COc1ccc2c(c1)c(SC(C)(C)C)c(CC(C)(C)C(=O)O)n2Cc1ccc(Cl)cc1 | 307 | 1.5 | 4 | –
19 | CC(=O)N[C@H](COc1ccc2c(c1)c(SC(C)(C)C)c(CC(C)(C)C(=O)O)n2Cc1ccc(Cl)cc1)c1ccccc1 | 23100 | 72 | 581 | –
20 | CC(C)(C)Sc1c(CC(C)(C)C(=O)O)n(Cc2ccc(Cl)cc2)c2ccc(OC[C@@H]3CCCN3)cc12 | – | 2780 | > 10000 | –
21 | COc1nc(-c2ccc(Cn3c(CC(C)(C)C(=O)O)c(SC(C)(C)C)c4cc(OC[C@@H]5Cc6ccccc6N5C(C)=O)ccc43)cc2)cs1 | 573 | 0.6 | 2.5 | –
22 | COc1ccc(-c2ccc(Cn3c(CC(C)(C)C(=O)O)c(SC(C)(C)C)c4cc(OC[C@@H]5Cc6ccccc6N5C(C)=O)ccc43)cc2)nn1 | 1110 | 12.6 | 3.2 | –
23 | CC(C)(C)Sc1c(CC(C)(C)C(=O)O)n(Cc2ccc(Cl)cc2)c2ccc(OC[C@@H]3CCCN3S(C)(=O)=O)cc12 | 4300 | 30 | 441 | –
24 | CC(=O)N1c2ccccc2C[C@H]1COc1ccc2c(c1)c(Cc1ccccc1)c(CC(C)(C)C(=O)O)n2Cc1ccc(Cl)cc1 | 428 | 1.5 | 15.2 | inhibition at 10 µM (CYP2C9): > 80%; inhibition at 10 µM (CYP3A4): > 80%
25 | COc1ccc(-c2ccc(Cn3c(CC(C)(C)C(=O)O)c(SC(C)(C)C)c4cc(OC[C@@H]5Cc6ccccc6N5C(C)=O)ccc43)cc2)cn1 | 276 | 1.8 | 9.3 | –
26 | CC(=O)N1c2ccccc2C[C@H]1COc1ccc2c(c1)c(S(=O)(=O)C(C)(C)C)c(CC(C)(C)C(=O)O)n2Cc1ccc(Cl)cc1 | 1740 | 19 | 4.5 | –
27 | CC(=O)N1c2ccccc2C[C@H]1COc1ccc2c(c1)c(C(=O)C(C)C)c(CC(C)(C)C(=O)O)n2Cc1ccc(Cl)cc1 | 4900 | 20.6 | 20.6 | –
28 | CC(=O)N1c2ccccc2C[C@H]1COc1ccc2c(c1)c(C(=O)C(C)(C)C)c(CC(C)(C)C(=O)O)n2Cc1ccc(Cl)cc1 | 521 | 1.3 | 19 | –
29 | CC(=O)N1c2ccccc2C[C@H]1COc1ccc2c(c1)c(CC(C)C)c(CC(C)(C)C(=O)O)n2Cc1ccc(Cl)cc1 | 200 | 0.5 | 35 | inhibition at 10 µM (CYP2C9): > 80%; inhibition at 10 µM (CYP3A4): > 80%
30 | CC(C)(C)Sc1c(CC(C)(C)C(=O)O)n(Cc2ccc(Cl)cc2)c2ccc(OC[C@@H]3CCCN3C(=O)c3ccccc3)cc12 | 22300 | 110 | 1340 | –
31 | CC(C)C(=O)N1CCC[C@H]1COc1ccc2c(c1)c(SC(C)(C)C)c(CC(C)(C)C(=O)O)n2Cc1ccc(Cl)cc1 | 5660 | 51 | 186 | –
32 | CC(=O)N1c2ccccc2C[C@H]1COc1ccc2c(c1)c(C(=O)C(C)(C)C)c(CC(C)(C)C(=O)[O-])n2Cc1ccc(Cl)cc1.[Na+] | – | – | – | bioavailability [4]: 7%; Cmax [5]: 270 nM
33 | CC(C)(C)Sc1c(CC(C)(C)C(=O)O)n(Cc2ccc(Cl)cc2)c2ccc(OCC(N)=O)cc12 | 2140 | 28 | 38 | –
34 | CC(=O)N1c2ccccc2C[C@H]1COc1ccc2c(c1)cc(CC(C)(C)C(=O)O)n2Cc1ccc(Cl)cc1 | 31500 | 12.9 | 218 | –

Reference: ChEMBL document CHEMBL1153124, “5-Lipoxygenase-activating protein inhibitors. Part 2: 3-{5-((S)-1-Acetyl-2,3-dihydro-1H-indol-2-ylmethoxy)-3-tert-butylsulfanyl-1-[4-(5-methoxy-pyrimidin-2-yl)-benzyl]-1H-indol-2-yl}-2,2-dimethyl-propionic acid (AM679)--a potent FLAP inhibitor” (Bioorg Med Chem Lett, 2010)
